Legend:
[1] = target: T1, Fatty-acid amide hydrolase 1 (Homo sapiens, UniProt O00519); experiment: Drug metabolism assessed as human recombinant N-terminal FLAG/C-terminal His-tagged FAAH1 (32 to 579 residues)-mediated compound hydrolysis by measuring release of EPA at 25 uM after 2 hrs by LC/MS-MS analysis in presence of PF-3845; format: ADME
T1 sequence (O00519 whole entry): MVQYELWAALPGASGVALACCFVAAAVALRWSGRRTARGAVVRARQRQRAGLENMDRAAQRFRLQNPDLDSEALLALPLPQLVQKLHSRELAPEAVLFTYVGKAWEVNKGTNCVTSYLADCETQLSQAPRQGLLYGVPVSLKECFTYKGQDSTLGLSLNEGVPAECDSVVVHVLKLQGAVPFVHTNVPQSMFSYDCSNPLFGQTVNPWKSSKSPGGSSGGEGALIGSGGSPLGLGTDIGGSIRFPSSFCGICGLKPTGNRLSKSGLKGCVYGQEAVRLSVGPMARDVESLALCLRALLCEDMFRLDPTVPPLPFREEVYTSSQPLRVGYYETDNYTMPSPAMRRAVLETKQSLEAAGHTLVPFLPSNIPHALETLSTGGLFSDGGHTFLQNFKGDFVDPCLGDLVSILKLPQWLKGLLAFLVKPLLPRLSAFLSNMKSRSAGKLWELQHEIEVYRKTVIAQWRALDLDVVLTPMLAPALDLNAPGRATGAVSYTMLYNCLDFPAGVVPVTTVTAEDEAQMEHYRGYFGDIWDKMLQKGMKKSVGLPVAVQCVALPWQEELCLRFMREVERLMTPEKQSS

Rattus norvegicus = experiment: Cmax in Sprague-Dawley rat assessed as salicylic acid at 300 mg/kg, po measured up to 24 hrs post dose; format: ADME, organism-based; design: dose 300 mg/kg, route oral; conditions: in vivo
Summary of the method: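 Single oral dose of 300 mg/kg to Sprague Dawley rats. Plasma collected at 0, 0.5, 1, 2, 4, 8 and 24 hr. Analytes were the parent, the salicylate-linker and linker-DHA metabolites, salicylic acid and salicyluric acid; Cmax and AUClast derived.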

For `CC/C=C\C/C=C\C/C=C\C/C=C\C/C=C\CCCC(=O)NCCNC(=O)c1cccnc1`, the Drug metabolism [1] was “metabolite_notdetected”.

`CC/C=C\C/C=C\C/C=C\C/C=C\C/C=C\C/C=C\CCC(=O)NCCNC(=O)c1ccccc1O` [EDASALONEXENT] gave a Cmax (Rattus norvegicus) of 75 ng/mL.

Source: ChEMBL document CHEMBL3785029, “Synthesis and Characterization of Fatty Acid Conjugates of Niacin and Salicylic Acid” (J Med Chem, 2016)
